Experiments:
[1] = target: T1, Prostaglandin D2 receptor (Mus musculus, UniProt P70263); test: Displacement of [3H]-PGD2 from mouse DP receptor expressed in CHO cells after 20 mins by liquid scintillation counting; assay type: cell-based
T1 sequence (P70263 whole entry): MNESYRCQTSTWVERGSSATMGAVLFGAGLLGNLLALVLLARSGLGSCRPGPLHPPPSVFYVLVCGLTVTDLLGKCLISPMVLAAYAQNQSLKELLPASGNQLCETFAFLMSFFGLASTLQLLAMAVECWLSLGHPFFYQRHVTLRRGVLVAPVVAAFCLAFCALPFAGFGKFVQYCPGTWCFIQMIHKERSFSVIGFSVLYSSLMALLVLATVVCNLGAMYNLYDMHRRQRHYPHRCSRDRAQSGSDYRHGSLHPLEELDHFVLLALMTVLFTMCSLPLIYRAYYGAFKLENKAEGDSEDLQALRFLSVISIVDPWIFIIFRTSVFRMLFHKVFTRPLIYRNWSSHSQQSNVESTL
Method in brief: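 Membranes from CHO cells stably expressing mDP were incubated with 2.5 nM [³H]PGD₂ and compounds at various concentrations. Buffer was 25 mM HEPES–NaOH pH 7.4 with 1 mM EDTA, 5 mM MgCl₂ and 10 mM MnCl₂, for 20 min at room temperature. Samples were filtered on GF/B and washed with Tris–HCl pH 7.4, NaCl, 0.01% BSA. Filters were dried 60 min at 60 °C and read by scintillation counting. Nonspecific binding was set with excess unlabeled PGD₂.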

[2] = target: Prostaglandin E2 receptor EP4 subtype (Mus musculus, UniProt P32240); test: Displacement of [3H]-PGE2 from mouse EP4 receptor expressed in CHO cells after 60 mins by liquid scintillation counting; assay type: cell-based
Sequence of Prostaglandin E2 receptor EP4 subtype (P32240 whole entry): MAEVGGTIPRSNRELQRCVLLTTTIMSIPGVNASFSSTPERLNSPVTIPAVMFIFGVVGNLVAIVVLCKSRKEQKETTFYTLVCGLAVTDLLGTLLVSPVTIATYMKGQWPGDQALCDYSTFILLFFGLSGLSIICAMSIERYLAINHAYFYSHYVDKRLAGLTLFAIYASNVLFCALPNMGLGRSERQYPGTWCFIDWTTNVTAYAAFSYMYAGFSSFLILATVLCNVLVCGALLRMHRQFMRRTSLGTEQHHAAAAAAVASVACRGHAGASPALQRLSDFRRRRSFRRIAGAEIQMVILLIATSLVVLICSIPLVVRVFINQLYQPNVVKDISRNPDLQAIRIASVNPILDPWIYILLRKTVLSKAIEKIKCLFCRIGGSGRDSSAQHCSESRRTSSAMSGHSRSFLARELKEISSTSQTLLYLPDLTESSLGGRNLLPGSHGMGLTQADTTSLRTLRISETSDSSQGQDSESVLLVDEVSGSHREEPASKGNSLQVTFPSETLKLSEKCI
Method in brief: (§1)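 Membranes from CHO cells stably expressing mEP1, mEP2, mEP3a, mEP4 or mFP were used. The radioligand was 2.5 nM [³H]PGE₂ for EP receptors and 2.5 nM [³H]PGF2α for FP. Buffer was 10 mM KH₂PO₄–KOH pH 6.0 with 1 mM EDTA, 10 mM MgCl₂ and 100 mM NaCl. Incubation was at room temperature, 20 min for mEP1 and 60 min for the others. Samples were filtered on GF/B, washed with phosphate/NaCl pH 6.0, dried 60 min at 60 °C and scintillation counted.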

[3] = target: Prostaglandin E2 receptor EP2 subtype (Mus musculus, UniProt Q62053); test: Displacement of [3H]-PGE2 from mouse EP2 receptor expressed in CHO cells after 60 mins by liquid scintillation counting; assay type: cell-based; method in brief: as §1
Sequence of Prostaglandin E2 receptor EP2 subtype (Q62053 whole entry): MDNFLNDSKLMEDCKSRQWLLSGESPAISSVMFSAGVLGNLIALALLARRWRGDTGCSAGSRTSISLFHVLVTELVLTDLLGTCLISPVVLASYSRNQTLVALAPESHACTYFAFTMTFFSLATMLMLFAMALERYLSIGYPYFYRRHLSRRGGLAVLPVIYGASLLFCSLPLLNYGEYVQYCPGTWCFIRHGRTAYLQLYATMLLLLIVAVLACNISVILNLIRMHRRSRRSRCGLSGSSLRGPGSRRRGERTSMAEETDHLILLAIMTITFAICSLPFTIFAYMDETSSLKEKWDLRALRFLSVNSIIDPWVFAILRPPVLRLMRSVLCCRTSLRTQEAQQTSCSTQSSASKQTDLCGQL

[4] = target: T2, Prostaglandin E2 receptor EP1 subtype (Mus musculus, UniProt P35375); test: Displacement of [3H]-PGE2 from mouse EP1 receptor expressed in CHO cells after 20 mins by liquid scintillation counting; assay type: cell-based; method in brief: as §1
T2 sequence (P35375 whole entry): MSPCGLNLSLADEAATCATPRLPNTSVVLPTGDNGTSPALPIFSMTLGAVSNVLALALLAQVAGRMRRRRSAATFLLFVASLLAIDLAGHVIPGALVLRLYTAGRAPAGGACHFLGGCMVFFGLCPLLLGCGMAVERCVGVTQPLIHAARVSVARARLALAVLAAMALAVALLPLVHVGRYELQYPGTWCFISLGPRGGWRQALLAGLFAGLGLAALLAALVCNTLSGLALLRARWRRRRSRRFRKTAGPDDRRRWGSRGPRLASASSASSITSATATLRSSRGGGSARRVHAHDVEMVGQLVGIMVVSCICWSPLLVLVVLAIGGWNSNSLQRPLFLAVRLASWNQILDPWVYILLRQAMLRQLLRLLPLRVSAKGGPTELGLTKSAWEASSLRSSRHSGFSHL

Cavia porcellus [5] = test: Inhibition of OVA-induced vascular permeability in guinea pig conjunctiva at 3 mg/kg, po administered 1 hr before antigen challenge measured after 30 mins; assay type: functional
Method in brief: (§2)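 Male Hartley guinea pigs were sensitized i.p. with OVA (1 mg) plus inactivated Bordetella pertussis. Two weeks later they were challenged with topical OVA (1%, 20 µL/eye), followed at once by Evans blue (20 mg/kg iv). Compound was given orally 1 h before challenge. After 30 min, conjunctiva was removed and extracted in DMF at 37 °C. Dye was read at 620 nm against a standard curve.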

[6] = target: T3, Prostaglandin E2 receptor EP3 subtype (Mus musculus, UniProt P30557); test: Displacement of [3H]-PGE2 from mouse EP3 receptor expressed in CHO cells after 60 mins by liquid scintillation counting; assay type: cell-based; method in brief: as §1
T3 sequence (P30557 whole entry): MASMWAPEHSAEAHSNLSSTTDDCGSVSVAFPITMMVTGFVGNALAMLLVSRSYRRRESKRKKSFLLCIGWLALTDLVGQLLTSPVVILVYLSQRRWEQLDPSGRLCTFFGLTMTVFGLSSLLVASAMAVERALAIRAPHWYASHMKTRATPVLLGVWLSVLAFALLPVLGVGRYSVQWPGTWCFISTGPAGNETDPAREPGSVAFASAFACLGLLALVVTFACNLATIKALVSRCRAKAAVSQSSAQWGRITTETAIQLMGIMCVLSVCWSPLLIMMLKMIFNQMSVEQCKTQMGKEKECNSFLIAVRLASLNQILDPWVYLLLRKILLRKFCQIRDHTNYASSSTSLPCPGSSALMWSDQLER

[7] = target: T1, Prostaglandin D2 receptor; test: Antagonist activity at mouse DP receptor expressed in CHO cells assessed as inhibition of PGD2-induced cAMP accumulation after 10 mins by enzyme immunoassay in the presence of 0.1% BSA; assay type: functional, cell-based
Method in brief: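 CHO cells stably expressing mDP were seeded at 1 × 10⁵ cells/well and grown 2 days. They were preincubated about 10 min at 37 °C in MEM with Diclofenac, then given assay medium (MEM, 0.1% BSA, 1 mM IBMX, Diclofenac). Test compound at various concentrations plus 10 nM PGD₂ was added for 10 min at 37 °C. The reaction was stopped with ice-cold 10% TCA and TCA was extracted. cAMP was measured by EIA. IC50 came from cAMP relative to the PGD₂-only maximum.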

Thromboxane A2 receptor = target: T4, Thromboxane A2 receptor (Homo sapiens, UniProt P21731); test: Displacement of [3H]-SQ29548 from human TP receptor expressed in CHO cells after 30 mins by liquid scintillation counting; assay type: cell-based
T4 sequence (P21731 whole entry): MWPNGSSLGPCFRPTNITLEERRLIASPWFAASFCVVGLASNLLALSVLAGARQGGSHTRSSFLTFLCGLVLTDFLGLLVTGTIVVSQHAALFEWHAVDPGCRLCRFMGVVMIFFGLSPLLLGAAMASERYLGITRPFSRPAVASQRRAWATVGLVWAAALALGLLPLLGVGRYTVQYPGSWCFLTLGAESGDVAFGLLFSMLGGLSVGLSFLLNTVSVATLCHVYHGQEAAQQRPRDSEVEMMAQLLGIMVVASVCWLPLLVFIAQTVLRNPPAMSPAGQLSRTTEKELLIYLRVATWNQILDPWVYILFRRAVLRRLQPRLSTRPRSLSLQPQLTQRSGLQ
Method in brief: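 Membranes from CHO cells expressing hTP were incubated with 5.0 nM [³H]-SQ29548 and compounds at various concentrations. Buffer was 10 mM Tris–HCl pH 7.5 with 100 mM NaCl, for 30 min at room temperature. Samples were filtered on GF/B, washed with the same buffer, dried 60 min at 60 °C and scintillation counted. Nonspecific binding was set with excess unlabeled SQ29548.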

[8] = target: Prostaglandin F2-alpha receptor (Mus musculus, UniProt P43117); test: Displacement of [3H]-PGF2-alpha from mouse FP receptor expressed in CHO cells after 60 mins by liquid scintillation counting; assay type: cell-based; method in brief: as §1
Sequence of Prostaglandin F2-alpha receptor (P43117 whole entry): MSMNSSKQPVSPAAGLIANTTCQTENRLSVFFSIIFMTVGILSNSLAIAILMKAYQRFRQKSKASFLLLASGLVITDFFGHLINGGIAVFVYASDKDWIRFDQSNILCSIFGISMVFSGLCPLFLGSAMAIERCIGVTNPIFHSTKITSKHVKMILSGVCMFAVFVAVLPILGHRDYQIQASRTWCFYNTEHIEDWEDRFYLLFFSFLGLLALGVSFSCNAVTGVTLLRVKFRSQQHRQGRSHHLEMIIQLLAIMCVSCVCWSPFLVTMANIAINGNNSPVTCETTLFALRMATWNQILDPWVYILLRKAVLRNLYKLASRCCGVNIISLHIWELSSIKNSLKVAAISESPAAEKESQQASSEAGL

Prostacyclin receptor = Prostacyclin receptor (Homo sapiens, UniProt P43119); test: Displacement of [3H]-Iloprost from human IP receptor expressed in CHO cells after 30 mins by liquid scintillation counting; assay type: cell-based
Sequence of Prostacyclin receptor (P43119 whole entry): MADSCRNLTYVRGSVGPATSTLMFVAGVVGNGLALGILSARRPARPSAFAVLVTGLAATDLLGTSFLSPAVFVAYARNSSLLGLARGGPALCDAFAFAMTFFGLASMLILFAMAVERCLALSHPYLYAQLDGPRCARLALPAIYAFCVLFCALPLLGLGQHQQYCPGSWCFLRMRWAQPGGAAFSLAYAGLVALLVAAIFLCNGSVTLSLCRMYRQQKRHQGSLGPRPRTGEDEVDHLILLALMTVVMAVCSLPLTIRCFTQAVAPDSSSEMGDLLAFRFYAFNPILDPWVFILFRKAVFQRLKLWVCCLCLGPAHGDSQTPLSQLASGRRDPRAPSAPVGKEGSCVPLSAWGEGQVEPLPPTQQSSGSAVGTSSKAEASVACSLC
Method in brief: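 Membranes from CHO cells expressing hIP were incubated with 5.0 nM [³H]Iloprost and compounds at various concentrations. Buffer was 50 mM Tris–HCl pH 7.5 with 1 mM EDTA and 10 mM MgCl₂, for 30 min at room temperature. Samples were filtered on GF/B, washed with 10 mM Tris–HCl/100 mM NaCl pH 7.5, dried 60 min at 60 °C and scintillation counted.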

Cavia porcellus [9] = test: Inhibition of OVA-induced vascular permeability in guinea pig conjunctiva at 1 mg/kg, po administered 1 hr before antigen challenge measured after 30 mins; assay type: functional; method in brief: as §2

SMILES	Ki [1]	Ki [2]	Ki [3]	Ki [4]	inhibition in vivo at 3 mg/kg (Cavia porcellus [5])	Ki [6]	IC50 [7]	IC50 (Thromboxane A2 receptor)	Ki [8]	Ki (Prostacyclin receptor)	inhibition in vivo at 1 mg/kg (Cavia porcellus [9])	Ki (Thromboxane A2 receptor)
Cc1cc(OC[C@@H]2CN(C)c3ccccc3O2)ccc1C(=O)n1c(C)c(CC(=O)O)c2ccccc21	3.5 nM	> 10000 nM	500 nM	2900 nM	29%	3600 nM	1.1 nM	> 10000 nM	2600 nM	130 nM		
Cc1c(CC(=O)O)c2ccccc2n1C(=O)c1ccc(OC[C@@H]2CN(C)c3ccccc3O2)cc1Cl	4.4 nM	> 10000 nM	600 nM	> 10000 nM	48%	> 10000 nM	2.2 nM			92 nM		
Cc1c(CC(=O)O)c2cc(F)ccc2n1C(=O)c1ccc(OC[C@@H]2CN(C)c3ccccc3O2)cc1Cl	5.2 nM	4100 nM	370 nM	> 10000 nM	52%	3200 nM	1.6 nM	> 10000 nM	1200 nM	200 nM		
CCN1c2ccccc2C[C@@H]1COc1ccc(C(=O)n2c(C)c(CC(=O)O)c3ccccc32)c(C)c1	4.8 nM	1600 nM	2700 nM	> 10000 nM		2800 nM	2.2 nM	7600 nM	1400 nM	2200 nM	42%	
Cc1cc2c(CC(=O)O)cccc2n1C(=O)c1ccc(OC[C@@H]2CN(C)c3ccccc3O2)cc1	16 nM	> 10000 nM			41%		2.4 nM		3100 nM	37 nM	23%	260 nM
